In publication PMC4817271 (Journal of medicinal chemistry, 2015):

Key:
rat mGlu2 = rat mGlu2 (Rattus norvegicus, UniProt P31421); assay: Calcium mobilization mGlu2 assay; assay type: cell-based; details: for IC50: average of n ≥ 3
Summary of the method: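 Fluorescence calcium-mobilization read-out in a cell line stably co-expressing rat mGlu2 and the promiscuous G-protein Gα15. Test compound was applied up to 30 μM, and NAM activity was measured as inhibition of the glutamate response. Values are the average of n=3. LLE = pIC50 − cLogP, with cLogP calculated by software.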

[1] = Rat plasma protein binding; assay type: in vitro ADME
[2] = Intrinsic clearance in rat liver microsomes, predicted hepatic clearance; assay type: in vitro ADME
Summary of the method: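 Test compound was incubated with rat liver microsomes to give intrinsic clearance (CLint), which was converted to predicted hepatic clearance. Compounds were binned against hepatic blood flow: low (<1/3), moderate (1/3 to 2/3) or high (>2/3).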

[3] = Protein binding in rat brain homogenates; assay type: in vitro ADME; details: brain homogenate
[4] = Rat iv cassette PK tissue distribution; assay type: in vivo; details: 0.2 mg/kg
Summary of the method: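 Cassette dosing in rats: iv at 0.2 mg/kg per compound, as a solution in 8% EtOH, 30% PEG 400 and 62% DMSO (2 mg/mL total), n=2. Single time point brain and plasma sampling at 15 min after dose. Kp = total brain/total plasma; Kp,uu = (brain fu × total brain)/(plasma fu × total plasma).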

P-gp (MDR1) = P-gp (MDR1) (Homo sapiens, UniProt P08183); assay: Permeability in MDR1-MDCK cells; assay type: in vitro ADME; details: dog (MDCK cells), human MDR1 expressed
[5] = system: other members of the mGlu family; assay: Fold-shift selectivity experiments versus other mGlus; assay type: cell-based; details: effect of 10 μM compound on orthosteric agonist CRC
human M1 = target: T1, human M1 (Homo sapiens, UniProt P11229); assay: Human M1 functional assay; assay type: cell-based; details: up to the highest concentration tested (30 μM)
T1 sequence (P11229 1-460): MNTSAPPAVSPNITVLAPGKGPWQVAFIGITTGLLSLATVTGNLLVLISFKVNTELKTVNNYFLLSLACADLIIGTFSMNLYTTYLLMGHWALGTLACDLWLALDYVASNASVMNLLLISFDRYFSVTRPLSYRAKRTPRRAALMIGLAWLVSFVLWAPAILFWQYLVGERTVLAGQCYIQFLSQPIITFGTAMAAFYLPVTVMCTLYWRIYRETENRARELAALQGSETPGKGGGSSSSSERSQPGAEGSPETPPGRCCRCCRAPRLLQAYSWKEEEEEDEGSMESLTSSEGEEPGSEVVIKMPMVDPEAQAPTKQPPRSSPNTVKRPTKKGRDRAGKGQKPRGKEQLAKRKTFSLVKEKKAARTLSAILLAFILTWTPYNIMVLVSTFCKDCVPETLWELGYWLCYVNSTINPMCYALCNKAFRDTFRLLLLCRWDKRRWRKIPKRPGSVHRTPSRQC

[6] = system: panel of 68 clinically relevant GPCRs, ion channels, kinases, and transporters; assay: Radioligand binding assay panel; details: 10 μM; significant = more than 50% inhibition of radioligand binding
Rat IV PK = assay type: in vivo
Summary of the method: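 Rats received test compound iv at 0.2 mg/kg as a solution in 9% EtOH, 38% PEG 400 and 53% DMSO (1 mg/mL dosing solution), n=2. Plasma time course gave half-life, plasma clearance and volume of distribution at steady state.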

[7] = Rat IP tissue distribution; assay type: in vivo
Summary of the method: (§1)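 Single time point tissue distribution in mice or rats (n=2). Test compound was given ip at 30 mg/kg as a fine homogeneous suspension in 10% Tween-80 in water. Brain and plasma concentrations were taken 15 min after dosing. Kp = total brain/total plasma; Kp,uu = unbound brain (brain fu × total brain)/unbound plasma (plasma fu × total plasma).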

[8] = Mouse IP tissue distribution; assay type: in vivo
Summary of the method: as §1

[9] = Mouse IP tissue distribution with P-gp inhibitor 109 pretreatment; assay type: in vivo
Summary of the method: (§2)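 Mice were pretreated with the P-gp inhibitor elacridar at 20 mg/kg 1 h before the test compound. Test compound was given ip at 30 mg/kg as a fine homogeneous suspension in 10% Tween-80 in water (n=2). Brain and plasma were sampled 15 min after dosing. Kp = total brain/total plasma; Kp,uu = (brain fu × total brain)/(plasma fu × total plasma).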

P-gp = assay: as above; assay type: in vivo; details: mouse, brain, ip, with 109 (elacridar), 20 mg/kg, dosed 1 h before compound 58
Summary of the method: as §2

[10] = Mouse plasma protein binding; assay type: in vitro ADME
[11] = Protein binding in mouse brain homogenates; assay type: in vitro ADME; details: brain homogenate
[12] = rat ip 30 mg/kg, 15 min after dose
[13] = mouse ip 30 mg/kg, 15 min after dose
[14] = mouse ip 30 mg/kg, 15 min after dose, 109 dosed 1 h prior at 20 mg/kg

Chain of P-gp (MDR1) (P08183 whole entry): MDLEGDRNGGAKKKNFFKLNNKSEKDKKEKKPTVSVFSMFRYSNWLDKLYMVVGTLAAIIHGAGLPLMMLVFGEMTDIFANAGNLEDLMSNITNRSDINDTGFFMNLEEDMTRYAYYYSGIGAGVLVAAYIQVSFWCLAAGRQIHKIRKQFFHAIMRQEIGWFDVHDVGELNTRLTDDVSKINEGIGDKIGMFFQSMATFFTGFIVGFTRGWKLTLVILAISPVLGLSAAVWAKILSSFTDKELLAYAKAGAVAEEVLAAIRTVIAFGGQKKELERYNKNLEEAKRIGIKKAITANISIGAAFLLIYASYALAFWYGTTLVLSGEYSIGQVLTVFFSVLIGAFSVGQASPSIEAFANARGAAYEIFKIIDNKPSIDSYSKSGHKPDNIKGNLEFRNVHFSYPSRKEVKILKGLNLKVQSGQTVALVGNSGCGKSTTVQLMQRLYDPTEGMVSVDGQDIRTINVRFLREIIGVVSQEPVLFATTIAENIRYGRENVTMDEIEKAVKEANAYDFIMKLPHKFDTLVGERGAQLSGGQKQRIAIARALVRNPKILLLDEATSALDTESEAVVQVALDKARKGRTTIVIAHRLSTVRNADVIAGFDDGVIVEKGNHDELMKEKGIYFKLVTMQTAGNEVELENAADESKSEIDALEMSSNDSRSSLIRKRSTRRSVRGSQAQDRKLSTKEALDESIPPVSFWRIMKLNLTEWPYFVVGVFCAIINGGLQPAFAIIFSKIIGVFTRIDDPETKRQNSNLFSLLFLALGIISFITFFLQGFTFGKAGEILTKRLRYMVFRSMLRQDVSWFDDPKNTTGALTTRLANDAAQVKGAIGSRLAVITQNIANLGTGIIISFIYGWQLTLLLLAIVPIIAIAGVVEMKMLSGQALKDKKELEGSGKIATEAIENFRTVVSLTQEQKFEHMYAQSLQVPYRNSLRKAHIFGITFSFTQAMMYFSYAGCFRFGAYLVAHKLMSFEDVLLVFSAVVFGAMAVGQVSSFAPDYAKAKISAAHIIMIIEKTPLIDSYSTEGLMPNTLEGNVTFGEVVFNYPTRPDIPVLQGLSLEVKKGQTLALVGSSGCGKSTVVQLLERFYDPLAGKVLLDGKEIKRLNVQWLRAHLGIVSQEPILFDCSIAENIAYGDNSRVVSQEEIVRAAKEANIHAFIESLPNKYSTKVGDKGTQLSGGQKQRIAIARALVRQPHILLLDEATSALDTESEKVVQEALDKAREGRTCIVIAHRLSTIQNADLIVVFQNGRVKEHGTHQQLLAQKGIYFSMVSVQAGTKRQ
Chain of rat mGlu2 (P31421 19-872): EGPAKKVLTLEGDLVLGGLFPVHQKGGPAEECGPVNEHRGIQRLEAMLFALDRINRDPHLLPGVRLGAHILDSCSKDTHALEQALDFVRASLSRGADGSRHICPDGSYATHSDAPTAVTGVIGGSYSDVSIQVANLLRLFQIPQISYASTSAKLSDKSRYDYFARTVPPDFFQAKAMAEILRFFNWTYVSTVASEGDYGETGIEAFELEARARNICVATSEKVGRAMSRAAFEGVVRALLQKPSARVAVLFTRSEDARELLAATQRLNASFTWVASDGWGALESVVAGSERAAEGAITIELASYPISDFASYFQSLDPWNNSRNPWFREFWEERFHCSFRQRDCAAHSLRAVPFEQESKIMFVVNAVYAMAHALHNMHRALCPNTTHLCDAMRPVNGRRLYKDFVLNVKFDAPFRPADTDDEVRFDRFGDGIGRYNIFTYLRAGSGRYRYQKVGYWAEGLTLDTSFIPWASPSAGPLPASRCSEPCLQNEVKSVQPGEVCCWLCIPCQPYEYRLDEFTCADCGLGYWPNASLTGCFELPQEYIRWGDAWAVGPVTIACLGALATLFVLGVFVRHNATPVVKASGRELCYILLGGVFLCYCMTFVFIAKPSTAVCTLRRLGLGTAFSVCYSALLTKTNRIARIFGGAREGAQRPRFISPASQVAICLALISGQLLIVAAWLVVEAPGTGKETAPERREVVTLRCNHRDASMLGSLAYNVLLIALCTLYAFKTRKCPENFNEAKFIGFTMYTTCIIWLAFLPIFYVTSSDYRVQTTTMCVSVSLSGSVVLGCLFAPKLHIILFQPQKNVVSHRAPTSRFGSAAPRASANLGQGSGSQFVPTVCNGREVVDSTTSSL

LLE (rat mGlu2; LLE = pIC50 – cLogP): 3.59 | % Glu max ± SEM (rat mGlu2; amplitude of response in presence of 30 μM test compound as percentage of maximal response (100 μM glutamate)): 1.48 ± 0.29% | IC50 (rat mGlu2; mGlu2 IC50, calcium mobilization): 207 nM | IC50 (rat mGlu2; mGlu2 pIC50 ± SEM, calcium mobilization): 204 nM | unbound in rat plasma [1]: approximately 30% | fraction unbound ([1]; rat, plasma): 0.306 | predicted hepatic clearance group ([2]; binned from CLint in rat liver microsomes): low–moderate | rat CLhep ([2]; predicted hepatic clearance based on CLint in rat liver microsomes): 24.5 mL/min/kg | fraction unbound [3]: 0.191 | fraction unbound ([3]; mouse): 0.25 to 0.3 | Kp at 0.25 h ([4]; brain): 0.32 | Kp uu at 0.25 h ([4]; brain): 0.23 | concentration at 15 min ([4]; brain): 18 nM | concentration at 15 min ([4]; plasma): 56.9 nM | Papp A→B (P-gp (MDR1)): 1.54 ×10⁻⁶ cm/s | Papp B→A (P-gp (MDR1)): 79.7 ×10⁻⁶ cm/s | efflux ratio (P-gp (MDR1)): 52 | human M1 activity (human M1): no activity | clearance in vivo (Rat IV PK; rat iv time course study): high clearance | Vd (Rat IV PK; rat, plasma, iv, 0.2 mg/kg): 13.3 L/kg | clearance (Rat IV PK; rat, plasma, iv, 0.2 mg/kg): 75.8 mL/min/kg | half-life (Rat IV PK; rat, plasma, iv, 0.2 mg/kg, half-life, rat iv time course study): ~2 h | half-life (Rat IV PK; rat, plasma, iv, 0.2 mg/kg, t1/2, rat iv 0.2 mg/kg): 2.35 h | brain concentration [7, 12]: 760 nM | plasma concentration [7, 12]: 3900 nM | Kp at 0.25 h ([7]; rat, brain, ip, 30 mg/kg): 0.2 | Kp uu at 0.25 h ([7]; rat, brain, ip, 30 mg/kg): 0.12 | concentration at 15 min ([7]; rat, brain, ip, 30 mg/kg, unbound brain concentration, rat ip 30 mg/kg): 145 nM | brain concentration [8, 13]: 716 nm | plasma concentration [8, 13]: 1820 nm | Kp at 0.25 h ([8]; mouse, brain, ip, 30 mg/kg): 0.39 | Kp uu at 0.25 h ([8]; mouse, brain, ip, 30 mg/kg): 0.32 | concentration at 15 min ([8]; mouse, brain, ip, 30 mg/kg, brain concentration, mouse ip 30 mg/kg): 716 nM | concentration at 15 min ([8]; mouse, brain, ip, 30 mg/kg, unbound brain concentration, mouse ip 30 mg/kg): 184 nM | unbound brain exposure relative to mGlu2 IC50 ([9]; 30 mg/kg ip with P-gp inhibitor pretreatment): more than 5 fold | increase of exposure in the brain after pretreatment with 109 (elacridar) ([9]; mouse ip 30 mg/kg): more than 6 fold | brain concentration [9, 14]: 4580 nm | plasma concentration [9, 14]: 2160 nm | Kp at 15 min (P-gp): 2.1 | Kp uu at 15 min (P-gp): 1.7 | fraction unbound [10]: 0.315 | fraction unbound [11]: 0.257
Compound: C[C@@H]1CN(Cc2ccc3c(c2)c(=O)c(C(N)=O)cn3-c2ccc(F)cc2)C[C@H](C)O1 [Compound 58, 6-((cis-2,6-Dimethylmorpholino)methyl)-1-(4-fluorophenyl)-4-oxo-1,4-dihydroquinoline-3-carboxamide]
activity at the other mGlus [5]: no activity | ancillary pharmacology, radioligand binding panel responses [6]: no significant responses
